In the library only some 1.4% were active in any assay of this set; here they are far more common.
DAGLB inh: diacylglycerol lipase beta (human) inhibition | inhibition, % at 5.17 µM | 0.059% of 340,000 active | Q8NCG7 | HEK293T DAGLB membrane lysate, EnzChek fluorogenic substrate; in the data active = inhibition above about 34%;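 note: 0% = enzyme with vehicle and 100% = wells lacking enzyme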
Target sequence (Q8NCG7 whole entry, looked up): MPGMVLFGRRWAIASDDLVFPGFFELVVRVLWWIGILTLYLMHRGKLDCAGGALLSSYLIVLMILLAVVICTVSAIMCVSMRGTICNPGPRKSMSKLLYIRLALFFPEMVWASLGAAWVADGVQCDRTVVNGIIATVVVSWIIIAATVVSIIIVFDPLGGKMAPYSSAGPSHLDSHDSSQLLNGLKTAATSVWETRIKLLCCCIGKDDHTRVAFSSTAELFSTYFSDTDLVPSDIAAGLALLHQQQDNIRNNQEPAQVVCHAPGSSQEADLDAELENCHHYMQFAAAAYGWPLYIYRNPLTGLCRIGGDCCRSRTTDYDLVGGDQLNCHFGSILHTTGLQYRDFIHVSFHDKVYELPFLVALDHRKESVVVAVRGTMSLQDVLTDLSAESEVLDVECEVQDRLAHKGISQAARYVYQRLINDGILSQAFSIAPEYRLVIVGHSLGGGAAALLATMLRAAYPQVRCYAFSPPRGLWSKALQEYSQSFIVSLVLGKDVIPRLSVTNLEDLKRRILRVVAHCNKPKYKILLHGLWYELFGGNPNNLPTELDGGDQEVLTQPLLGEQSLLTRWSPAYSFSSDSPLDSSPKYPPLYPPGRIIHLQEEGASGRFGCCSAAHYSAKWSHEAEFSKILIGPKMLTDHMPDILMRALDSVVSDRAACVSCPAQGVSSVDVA
TAG inh: inhibitors of triacylglycerol accumulation; inhibition, % at 12.5 µM; AID 651582; 0.66% of 230,000 active; H9c2 cells, Nile Red lipid (TAG) fluorescence; cells loaded with 200 µM oleic acid;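 active = pattern-corrected inhibition of lipid staining of at least 50% with the nuclear-stain viability signal not falling by more than 50%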;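 note: 0% = DMSO wells and 100% = triacsin C control wells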
MT1-MMP act inh: MT1-MMP (human) activation inhibition | 0.061% of 360,000 active | P50281 | GFP/RFP ratio change, % at 20 µM | HT1080 RFP-PRO-GFP cells, GFP/RFP ratio fluorescence, overnight; percent of plate control window, DMSO zero;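 active = GFP/RFP ratio change of at least 30% with cell ATP level not reduced by more than half and red fluorescence within 50% of control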
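Assay system: HT1080 RFP-PRO-GFP cells | Dosing: 20 µM single dose, 1% DMSO | Incubation: Cells overnight before dosing, compound overnight, 37 °C, 5% CO2 | Evaluation: GFP/RFP fluorescence ratio | Control set: DMSO-only wells and HT1080 RFP-L50D-GFP cell wells as references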
Tn7 DDE FP: inhibitors of Tn7 peptide binding to human fibrin DD(E) | P02675 | FP displacement of FITC-Tn7 peptide from fibrin DD(E); 0% = median of compound wells per plate | inhibition, % at 8.3 µM | 0.13% of 370,000 active;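 active = inhibition above the mean of compounds falling within the control limits plus 3 SD of them, cut at about 14% in these data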;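 note: 0% = plate median of compound wells and 100% = 10 µM Aha-Tn7 peptide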
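Assay system: Fibrin-DD(E) protein isolated from polymerized human fibrin clots; read-out basis: percent inhibition; medium: Tris/NaCl/CaCl2 buffer, pH 7.8; signal: FP measurement; incubation: 10 min plus 3 h, room temperature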
Tn6 DDE FP: disrupts Tn6 cyclic peptide binding to fibrin D-Dimer-E complex; P02675; Fibrin DD(E) TRITC-Tn6 fluorescence polarization displacement; inhibition, % at 8.3 µM; 0.21% of 370,000 active;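 active = inhibition above a per-campaign cutoff: mean of compounds within control limits plus 3 SD, cut at about 15% in these data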;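 note: 0% = median of all compound wells on the plate and 100% = blocking peptide control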
H9c2 protect: protects H9c2 cardiomyocytes from peroxide injury. H2O2 injury protection, ATPLite, 2 h. protection from H2O2 cell death, % at 20 µM. 0.63% of 360,000 active. AID 588492;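 active = compounds giving at least 50% protection of heart cells from peroxide-induced death in the single-dose screen, raw or plate-pattern-corrected value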;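 note: 0% = DMSO wells with peroxide and 100% = DMSO wells without peroxide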
Tn7 DDE conf: DD(E)-Tn7 binding inhibition, FP confirmation | shares compounds with Tn7 DDE FP | FP displacement of TRITC-Tn7 peptide from DD(E); 0% set at plate's compound-well median | inhibition, % at 8.3 µM | 5% of 460 active | AID 720628;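 active = inhibition above the campaign cutoff, the mean of compounds within control limits plus 3 SD, cut at about 14% in these data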;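 note: 100% = median FP of high control wells holding Aha-Tn7 inhibitor peptide; displacers lower polarization since freed probe rises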
Tn7 DDE ctr: counter-screen for inhibitors of Tn7 peptide binding to fibrin DD(E). shares compounds with Tn7 DDE FP. 3% of 460 active. TRITC-Tn7 probe displacement, fluorescence polarization. inhibition, % at 8.3 µM;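 active = inhibition above the cutoff, the mean of compounds lying between the control bounds plus 3 SD of those compounds, cut at about 17% in these data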;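 note: 0% = median of compound sample wells and 100% = excess unlabeled Aha-Tn7 peptide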
* = called active by the depositor; ! = not confirmed by another sample.

CCCCN(C)C(=O)c1cc2cc3ccc(OC)cc3nc2s1 was read as DAGLB inh -2, TAG inh -16, MT1-MMP act inh 3, Tn7 DDE FP 15*, Tn6 DDE FP -2, H9c2 protect -32, Tn7 DDE conf 4 and Tn7 DDE ctr 5.
For NS(=O)(=O)c1ccc(NC(=O)CSc2ncnc3ccccc23)cc1 the results were DAGLB inh -1, TAG inh 1, MT1-MMP act inh -6, Tn7 DDE FP 14*, Tn6 DDE FP 6, H9c2 protect 16, Tn7 DDE conf 1 and Tn7 DDE ctr 3.
For Cc1ccc2c(c1)[C@H]1[C@H](CO2)[C@H](c2ccccc2)[C@]2(C)C(=O)N(Cc3ccc(F)cc3)CC(=O)N12 the results were DAGLB inh -16, TAG inh -16, MT1-MMP act inh -89, Tn7 DDE FP 27*, Tn6 DDE FP -6, H9c2 protect 9, Tn7 DDE conf 14* and Tn7 DDE ctr 11.
Screening CN(C)S(=O)(=O)c1cccc(NC(=O)C2CCN(S(=O)(=O)c3cccs3)CC2)c1 returned DAGLB inh -4, TAG inh 12, MT1-MMP act inh -15, Tn7 DDE FP 14*, Tn6 DDE FP -4, H9c2 protect 9, Tn7 DDE conf -6 and Tn7 DDE ctr -7.
For Cc1ccc(NC(=O)COC(=O)CCc2nc3ccccc3c(=O)[nH]2)cc1Cl the results were DAGLB inh -1, TAG inh 1, MT1-MMP act inh -5, Tn7 DDE FP 2, Tn6 DDE FP 6 and H9c2 protect 38.
`Cc1cc2c(cc1C)C(c1cccc([N+](=O)[O-])c1)CC(=O)N2` (centres undefined) gave DAGLB inh 1, Tn7 DDE FP 14*, Tn6 DDE FP -3, H9c2 protect -11, Tn7 DDE conf 4 and Tn7 DDE ctr -3.
CNC(=O)Cn1ncc2c(C)n(Cc3ccc(C)cc3)c(C)c2c1=O was read as DAGLB inh 1, MT1-MMP act inh 6, Tn7 DDE FP 14*, Tn6 DDE FP -1, H9c2 protect 0, Tn7 DDE conf -2 and Tn7 DDE ctr 0.
For Cc1ccc(S(=O)(=O)NCC(=O)N2CCN(c3ccccn3)CC2)s1 the results were Tn7 DDE FP 4 and Tn6 DDE FP 1.
Screening CC(=O)Nc1cc(-c2ccccc2N(C)C)cn2c(-c3ccc(S(C)(=O)=O)cc3)cnc12 returned TAG inh -13, MT1-MMP act inh -102, Tn7 DDE FP 26*, Tn6 DDE FP 4, H9c2 protect 21, Tn7 DDE conf -5 and Tn7 DDE ctr -5.
Cc1ncc(C)c2c([N+](=O)[O-])cccc12 was read as DAGLB inh -1, TAG inh 0, MT1-MMP act inh -2, Tn7 DDE FP -3, Tn6 DDE FP -2 and H9c2 protect 9.
For COc1ccccc1NS(=O)(=O)c1cccc(C(=O)N2CCCCCC2)c1 the results were DAGLB inh 1, TAG inh -15, MT1-MMP act inh 5, Tn7 DDE FP 9, Tn6 DDE FP 0 and H9c2 protect 1.
Screening CN1CCN(C(=O)OCCOCCOC(=O)N2CCN(C)CC2)CC1 returned DAGLB inh -1, TAG inh -9, MT1-MMP act inh 0, Tn7 DDE FP 14*, Tn6 DDE FP 9, H9c2 protect 4, Tn7 DDE conf 0 and Tn7 DDE ctr 1.
Screening Cc1ccc(C(C(=O)NC2CCCC2)N(Cc2ccc3c(c2)OCO3)C(=O)c2snc(C(N)=O)c2N)cc1 (centres undefined) returned DAGLB inh 4, TAG inh -7, MT1-MMP act inh -5, Tn7 DDE FP 1, Tn6 DDE FP 2 and H9c2 protect 23.
Screening COc1ccc(NC(=O)C(c2cc3c(cc2[N+](=O)[O-])OCO3)N(C)c2ccccc2)cc1 (centres undefined) returned DAGLB inh -1, MT1-MMP act inh -3, Tn7 DDE FP 15*, Tn6 DDE FP 2, H9c2 protect -3, Tn7 DDE conf -5 and Tn7 DDE ctr -5.
For CC1=CC(C)(C)NC(=S)N1c1cccc(C)c1 the results were DAGLB inh 0, TAG inh 6, MT1-MMP act inh 1, Tn7 DDE FP 14*!, Tn6 DDE FP 5, H9c2 protect 1, Tn7 DDE conf 5 and Tn7 DDE ctr -7.
O=C(COc1ccc(Oc2ccccc2)cc1)NCc1cn2ccccc2n1 was read as DAGLB inh 0, TAG inh 24, MT1-MMP act inh 2, Tn7 DDE FP 16*, Tn6 DDE FP 5, H9c2 protect 8, Tn7 DDE conf -7 and Tn7 DDE ctr -10.
`COc1ccc2[nH]c(=O)c(CN(C(=O)c3ccncc3)C(C)C)cc2c1` gave DAGLB inh 0, TAG inh 4, MT1-MMP act inh 3, Tn7 DDE FP -5, Tn6 DDE FP -7 and H9c2 protect 6.
Screening COc1ccc(CCNC(=O)c2cc(C(=O)c3cc(Cl)ccc3O)cn(CCc3ccc(OC)cc3)c2=O)cc1 returned DAGLB inh -6, MT1-MMP act inh 4, Tn7 DDE FP -6, Tn6 DDE FP 4 and H9c2 protect 10.
`Cc1cc(NC(=O)c2ccc(F)cc2F)n(-c2nc3ccccc3[nH]2)n1` gave DAGLB inh -4, MT1-MMP act inh 2 and H9c2 protect -11.
Screening COc1c(O)cc2c(c1O)[C@@H]1O[C@H](CO)[C@@H](O)[C@H](O)[C@H]1OC2=O returned DAGLB inh 1, MT1-MMP act inh 1, Tn7 DDE FP -1, Tn6 DDE FP 7 and H9c2 protect 6.
Screening C[C@H](O)[C@@H]1C(=O)N2CCc3c([nH]c4c(-c5ccccc5)cccc34)[C@@H]2C[C@@H]1N(C)C(=O)Nc1cccc2ccccc12 returned Tn7 DDE FP -2 and Tn6 DDE FP -1.
Screening CC1(C)c2[nH]c3ccccc3c2C[C@@H]2C(=O)N(Cc3ccc(F)cc3)C(=O)N21 returned DAGLB inh 0, TAG inh -3, MT1-MMP act inh 7, Tn7 DDE FP 17*, Tn6 DDE FP 3, H9c2 protect 20, Tn7 DDE conf 13 and Tn7 DDE ctr 9.
CCOC(=O)c1oc2cccc(O)c2c1CN(Cc1ccccc1)C(C)=O was read as DAGLB inh 0, MT1-MMP act inh -6, Tn7 DDE FP 14*, Tn6 DDE FP 8, H9c2 protect 5, Tn7 DDE conf 7 and Tn7 DDE ctr -1.

Compound activity as filed in PubChem.
